Measured values published in PMC6662154 (ACS Central Science, 2019).
Where no end group is shown, it is not given here.

Legend:
[1] = target: T1, PscE–PscG heterodimer (Pseudomonas aeruginosa, UniProt P95435); assay: Fluorescence polarization competitive binding assay
T1 sequence (P95435 1-115): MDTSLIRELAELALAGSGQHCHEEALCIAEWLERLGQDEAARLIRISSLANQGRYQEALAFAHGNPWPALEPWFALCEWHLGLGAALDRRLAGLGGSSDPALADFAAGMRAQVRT
T1 sequence (Q9I317 1-67 partner): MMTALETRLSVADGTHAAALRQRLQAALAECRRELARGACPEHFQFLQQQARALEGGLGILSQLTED

[2] = test system: secretion of ExoS by PAO1; assay: Inhibition of T3SS-mediated effector secretion; type: cell-based, Pseudomonas aeruginosa; details: 100 μM; PAO1 grown under low-calcium conditions
Procedure, shortened: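 To induce the T3SS, overnight PAO1 was diluted to OD600 0.3 in LB containing 5 mM EGTA and 20 mM MgCl2, with test compound, then shaken gently 3–4 h to OD 1.5. Controls were LB with 2% DMSO, and EGTA/MgCl2 medium with 2% DMSO. Supernatant proteins were TCA-precipitated (10%, 2 h on ice). Secreted and total ExoS were immunoblotted and measured by densitometry as % secreted of total; mean ± SD, three experiments.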

[3] = test system: J774A.1 cells infected with PAO1; assay: LDH release assay, PAO1-infected macrophages; type: cell-based, mouse; details: different concentrations, MOI 8, 5 h
[4] = test system: intracellular PAO1 in J774A.1 cells; assay: Quantification of intracellular bacteria in macrophages; type: cell-based, Pseudomonas aeruginosa; details: different concentrations; gentamicin at 2 h postinfection
Procedure, shortened: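 J774A.1 cells were seeded at 5 × 10^4 per well, grown 24 h and switched to serum-free medium 1 h before infection with mid-exponential PAO1 at MOI 8. Cells were infected 2 h with test compound (0–100 μM, 2% DMSO), washed, and exposed to gentamicin (50 μg/mL) for 2 h. Lysates were plated for intracellular counts, normalised to mock-treated infected cells; mean ± SD, three experiments.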

[5] = test system: PAO1 in the bronchoalveolar lavage; assay: Bacterial burden in bronchoalveolar lavage of PAO1-infected mice; type: in vivo, mouse; details: single dose 100 μM at the time of infection; sampled 18 h postinfection
Procedure, shortened: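 Female 6-week-old C57BL/6J mice were lightly anaesthetised with inhaled sevoflurane and given PAO1 intranasally (1 × 10^7 CFU in 20 μL PBS). Test compound (100 μM, 1% DMSO) was given with the inoculum; PBS with 1% DMSO served as mock treatment. At 18 h the animals were killed. Lavage was plated for counts. Lungs were formalin-fixed, paraffin-embedded, H&E-stained and scored by degree of inflammation.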

[6] = target: T2, PscG (Pseudomonas aeruginosa, UniProt P95435 1-115); assay: fluorescence polarisation
T2 sequence (looked up): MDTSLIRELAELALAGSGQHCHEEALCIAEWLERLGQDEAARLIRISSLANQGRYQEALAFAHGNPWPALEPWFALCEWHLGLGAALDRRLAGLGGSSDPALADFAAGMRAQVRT

[7] = target: T3, preformed PscE–PscG heterodimer (Pseudomonas aeruginosa, UniProt Q9I317 1-67; P95435 1-115); assay: fluorescence polarisation
T3 sequence (looked up) 1: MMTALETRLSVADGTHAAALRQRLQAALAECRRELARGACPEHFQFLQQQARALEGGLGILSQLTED
T3 sequence (looked up) 2: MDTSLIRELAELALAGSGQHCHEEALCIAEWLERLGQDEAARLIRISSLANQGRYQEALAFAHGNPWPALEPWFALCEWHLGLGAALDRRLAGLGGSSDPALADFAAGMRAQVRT

[8] = target: T3, preformed PscE–PscG heterodimer; assay: fluorescence polarisation; remark: listed apart in the source
[9] = target: T3, preformed PscE–PscG heterodimer; assay: ITC

Cc1coc2c1C(=O)C(=O)c1c-2ccc2c1CCCC2(C)C [tanshinone 2A] was tested, and the “competition with FAM-PscF69–85 for PscE–PscG binding (result in words)” value (“competition” below) [1] was “inactive”.

With C[C@H]1COC2=C1C(=O)C(=O)c1c2ccc2c1CCCC2(C)C [crpTSN, cryptotanshinone] the “effect on secretion of ExoS” value [2] was “no inhibitory activity”, the “competition” value [1] was “inactive” and the “inhibition of Pseudomonas-aeruginosa-induced cell lysis (LDH release), in words” value [3] was “inactive”.

CC(Oc1ccc(Cl)cc1Cl)C(=O)NCc1ccc2c(c1)OCO2 (stereo not drawn) [MBX-1641] was tested, and the “inhibition of intracellular bacterial survival / proliferation of PAO1” value [4] was “inhibited”, the “bacterial burden in the bronchoalveolar lavage” value [5] was “reduced bacterial burden” and the “competition” value [1] was “no effect”. For the same molecule, the “inhibition of Pseudomonas-aeruginosa-induced cell lysis (LDH release), in words” value [3] was “inhibited”.

With TVTRALRDLMQGILQKI (peptide, UniProt P95434 69-85, looked up, also: fluorescein (FAM) label) [^FAMPscF^69–85] the Kd [6] was 10.8 µM and the Kd [7] was 0.052 µM.

TVTRALRDLMQGILQKI (peptide, UniProt P95434 69-85, looked up) [PscF^69–85] was tested, and the IC50 [8] was 4.32 µM and the Kd [9] was 0.0515 µM.
